Assays:
[1] = Stability in human liver microsomes assessed as parent compound remaining measured after 10 mins; type: ADME, Microsome; conditions: liver microsomes, read-out: Stability
[2] = Stability in rat liver microsomes assessed as parent compound remaining measured after 10 mins; type: ADME, Microsome; conditions: read-out: Stability
[3] = Clearance in rat at 2 mg/kg, po or 0.5 mg/kg, iv administered as infusion for 10 mins; type: ADME, organism-based; conditions: in vivo
[4] = Half life in rat at 2 mg/kg, po or 0.5 mg/kg, iv administered as infusion for 10 mins; type: ADME, organism-based; conditions: in vivo
[5] = Oral bioavailability in rat at 2 mg/kg; type: ADME, organism-based; conditions: in vivo
Procedure, shortened: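 Rat dosing: iv 0.5 mpk as a 10 min infusion in 25/75 propylene glycol/PEG400 at 2 ml/kg. po 2 mpk in 5/5/90 EtOH/TPGS/PEG300 at 5 mL/kg.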

[6] = target: T1, Proteinase-activated receptor 4 (Homo sapiens) (UniProt Q96RI0); assay: Displacement of [3H]BMS-986120 from His-tagged human PAR4 expressed in HEK293 cell membranes assessed as association rate constant
T1 sequence (whole entry): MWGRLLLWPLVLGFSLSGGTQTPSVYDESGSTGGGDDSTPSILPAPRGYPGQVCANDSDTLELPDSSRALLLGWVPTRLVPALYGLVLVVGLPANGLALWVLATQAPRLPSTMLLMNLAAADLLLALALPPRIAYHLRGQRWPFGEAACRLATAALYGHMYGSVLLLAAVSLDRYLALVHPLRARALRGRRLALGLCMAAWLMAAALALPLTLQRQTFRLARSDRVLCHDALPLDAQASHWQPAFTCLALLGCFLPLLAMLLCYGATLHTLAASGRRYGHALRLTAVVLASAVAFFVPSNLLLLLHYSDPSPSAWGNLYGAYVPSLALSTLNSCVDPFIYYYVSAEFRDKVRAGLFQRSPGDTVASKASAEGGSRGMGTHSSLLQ
Procedure, shortened: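 HEK293 membranes expressing PAR4. Association kinetics measured; values are mean ± standard deviation, n = 3.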

[7] = target: T1, Proteinase-activated receptor 4 (Homo sapiens); assay: Displacement of [3H]BMS-986120 from His-tagged human PAR4 expressed in HEK293 cell membranes assessed as dissociation rate constant measured after 2 hrs
[8] = Half life in mouse liver microsomes; type: ADME, Microsome
[9] = Half life in dog liver microsomes; type: ADME, Canis lupus familiaris, Microsome
[10] = Half life in monkey liver microsomes; type: ADME, Macaca mulatta, Microsome; conditions: rhesus monkey
[11] = target: CYP450 (isoform not stated) (Homo sapiens, UniProt P04798+P05177+P05181+P08684+P10632+P10635+P11509+P11712+P13584+P20813+P20815+P20853+P24462+P24903+P33260+P33261+P51589+P78329+P98187+Q02928+Q08477+Q16678+Q16696+Q5TCH4+Q6VVX0+Q7Z449+Q8TAV3+Q96SQ9+Q9HB55); assay: Inhibition of CYP450 in human liver microsomes; type: ADME
[12] = target: T2, Nuclear receptor subfamily 1 group I member 2 (Homo sapiens, UniProt O75469); assay: Activation of human PXR; type: ADME
T2 sequence (O75469 whole entry): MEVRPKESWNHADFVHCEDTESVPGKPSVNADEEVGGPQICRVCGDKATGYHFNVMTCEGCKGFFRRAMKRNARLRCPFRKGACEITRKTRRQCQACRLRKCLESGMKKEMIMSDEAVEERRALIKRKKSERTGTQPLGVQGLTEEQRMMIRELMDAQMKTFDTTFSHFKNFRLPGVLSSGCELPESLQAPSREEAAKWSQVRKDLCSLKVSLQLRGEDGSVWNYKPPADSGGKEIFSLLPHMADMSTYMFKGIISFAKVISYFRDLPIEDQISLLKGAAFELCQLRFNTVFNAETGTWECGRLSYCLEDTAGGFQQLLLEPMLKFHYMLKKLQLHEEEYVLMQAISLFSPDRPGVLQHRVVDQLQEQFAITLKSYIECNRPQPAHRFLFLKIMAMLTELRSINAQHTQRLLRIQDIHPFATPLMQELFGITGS

hERG (KCNH2) = hERG (KCNH2) (Homo sapiens, UniProt Q12809); assay: Inhibition of human ERG at 10 uM by patch clamp method
Sequence of hERG (KCNH2) (Q12809 whole entry): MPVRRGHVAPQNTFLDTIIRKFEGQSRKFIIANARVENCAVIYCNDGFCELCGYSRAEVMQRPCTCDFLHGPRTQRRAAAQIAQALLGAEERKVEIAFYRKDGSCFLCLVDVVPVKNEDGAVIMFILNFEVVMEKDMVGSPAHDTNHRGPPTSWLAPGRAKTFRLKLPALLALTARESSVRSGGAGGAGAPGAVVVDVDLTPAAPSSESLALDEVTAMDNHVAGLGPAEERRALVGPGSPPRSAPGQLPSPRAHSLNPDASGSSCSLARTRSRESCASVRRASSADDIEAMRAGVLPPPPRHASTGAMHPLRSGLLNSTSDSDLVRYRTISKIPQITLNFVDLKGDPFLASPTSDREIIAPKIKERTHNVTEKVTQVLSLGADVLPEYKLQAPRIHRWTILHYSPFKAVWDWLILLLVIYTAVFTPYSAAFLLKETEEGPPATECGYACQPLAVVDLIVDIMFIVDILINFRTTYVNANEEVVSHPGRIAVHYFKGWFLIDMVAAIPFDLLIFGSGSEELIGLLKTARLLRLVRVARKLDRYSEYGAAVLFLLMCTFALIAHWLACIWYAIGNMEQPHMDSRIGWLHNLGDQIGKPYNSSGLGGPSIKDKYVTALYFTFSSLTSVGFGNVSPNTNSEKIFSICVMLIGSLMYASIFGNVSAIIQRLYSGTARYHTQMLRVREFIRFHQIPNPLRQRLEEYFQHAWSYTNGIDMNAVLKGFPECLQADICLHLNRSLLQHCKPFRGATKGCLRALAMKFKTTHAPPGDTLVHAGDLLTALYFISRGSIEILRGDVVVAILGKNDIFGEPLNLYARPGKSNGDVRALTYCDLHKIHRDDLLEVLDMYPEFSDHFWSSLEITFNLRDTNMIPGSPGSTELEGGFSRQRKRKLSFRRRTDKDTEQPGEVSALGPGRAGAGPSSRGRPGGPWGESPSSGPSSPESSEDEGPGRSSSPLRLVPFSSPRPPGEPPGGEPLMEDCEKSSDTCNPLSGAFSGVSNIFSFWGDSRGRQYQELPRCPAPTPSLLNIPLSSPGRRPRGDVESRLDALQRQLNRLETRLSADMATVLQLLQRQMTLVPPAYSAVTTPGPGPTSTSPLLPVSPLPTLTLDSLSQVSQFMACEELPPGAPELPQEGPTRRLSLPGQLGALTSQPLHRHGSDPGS

[13] = Protein binding in human plasma; type: ADME, cell-free; conditions: read-out: PPB (converted)
[14] = Protein binding in rat plasma; type: ADME, cell-free; conditions: read-out: PPB (converted)
[15] = Protein binding in mouse plasma; type: ADME, cell-free; conditions: read-out: PPB (converted)
[16] = Protein binding in dog plasma; type: ADME, cell-free, Canis lupus familiaris; conditions: read-out: PPB
[17] = Protein binding in monkey plasma; type: ADME, cell-free, Macaca mulatta; conditions: rhesus monkey, read-out: PPB
[18] = target: T3, Proteinase-activated receptor 1 (Homo sapiens, UniProt P25116); assay: Antagonist activity at PAR1 in human platelet rich plasma assessed as inhibition of SFFLRR-induced platelet aggregation preincubated for 5 mins followed by SFFLRR addition
T3 sequence (P25116 whole entry): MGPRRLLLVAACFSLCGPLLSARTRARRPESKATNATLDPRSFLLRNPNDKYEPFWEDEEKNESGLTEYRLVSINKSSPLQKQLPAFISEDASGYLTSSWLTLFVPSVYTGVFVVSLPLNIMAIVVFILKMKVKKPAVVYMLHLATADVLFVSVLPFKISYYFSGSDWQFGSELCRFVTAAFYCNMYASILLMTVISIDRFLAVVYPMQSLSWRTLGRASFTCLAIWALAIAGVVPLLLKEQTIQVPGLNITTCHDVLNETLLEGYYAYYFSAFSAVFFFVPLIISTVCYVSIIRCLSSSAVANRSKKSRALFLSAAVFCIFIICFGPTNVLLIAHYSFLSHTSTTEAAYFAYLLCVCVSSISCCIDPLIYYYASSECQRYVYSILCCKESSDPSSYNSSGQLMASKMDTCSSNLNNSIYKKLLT

[19] = Clearance in dog at 2 mg/kg, po or 0.5 mg/kg, iv administered as infusion for 10 mins; type: ADME, organism-based, Canis lupus familiaris; conditions: in vivo
Procedure, shortened: (§1)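 Dog and monkey dosing: iv 0.5 mpk as a 10 min infusion in PEG400 at 0.8 ml/kg. po 2 mpk in 40/60 TPGS/PEG400 at 0.5 mL/kg.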

[20] = Half life in dog at 2 mg/kg, po or 0.5 mg/kg, iv administered as infusion for 10 mins; type: ADME, organism-based, Canis lupus familiaris; conditions: in vivo; procedure, shortened: as §1
[21] = Oral bioavailability in dog at 2 mg/kg; type: ADME, organism-based, Canis lupus familiaris; conditions: in vivo; procedure, shortened: as §1
[22] = Clearance in monkey at 2 mg/kg, po or 0.5 mg/kg, iv administered as infusion for 10 mins; type: ADME, organism-based, Macaca mulatta; conditions: rhesus monkey, in vivo; procedure, shortened: as §1
[23] = Half life in monkey at 2 mg/kg, po or 0.5 mg/kg, iv administered as infusion for 10 mins; type: ADME, organism-based, Macaca mulatta; conditions: rhesus monkey, in vivo; procedure, shortened: as §1
[24] = Oral bioavailability in monkey at 2 mg/kg; type: ADME, organism-based, Macaca mulatta; conditions: rhesus monkey, in vivo; procedure, shortened: as §1
Cynomolgus monkey [25] = assay: Antithrombotic activity in cynomolgus monkey electrolytic carotid artery thrombosis assessed as reduction in thrombus weight administered via oral gavage measured after 1.5 hrs; type: functional, organism-based; conditions: Macaca fascicularis
Procedure, shortened: (§2)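 Monkeys retired from earlier studies after a washout of at least 4 weeks, randomized to vehicle (n=8) or 0.4, 2 or 10 mg/kg (n=7 each). Dosed by oral gavage in 40/60 w/w TPGS/PEG400 at 2 ml/kg. Anesthetized and surgically prepared 1.5 h post-dose. Thrombosis and bleeding time measured in the same animal.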

Cynomolgus monkey [26] = assay: Antithrombotic activity in cynomolgus monkey electrolytic carotid artery thrombosis assessed as reduction in thrombus weight at 0.4 mg/kg, po administered via gavage measured after 1.5 hrs relative to control; type: functional, Macaca fascicularis; set-up: scale not given: the % may be the effect or the level left; procedure, shortened: as §2
Cynomolgus monkey [27] = assay: Antithrombotic activity in cynomolgus monkey electrolytic carotid artery thrombosis assessed as reduction in thrombus weight at 2 mg/kg, po administered via gavage measured after 1.5 hrs relative to control; type: functional, Macaca fascicularis; set-up: scale not given: the % may be the effect or the level left; procedure, shortened: as §2
Cynomolgus monkey [28] = assay: Antithrombotic activity in cynomolgus monkey electrolytic carotid artery thrombosis assessed as reduction in thrombus weight at 10 mg/kg, po administered via gavage measured after 1.5 hrs relative to control; type: functional, Macaca fascicularis; set-up: scale not given: the % may be the effect or the level left; procedure, shortened: as §2
[29] = Toxicity in cynomolgus monkey assessed as prolongation of kidney bleeding time at 10 mg/kg, po administered via gavage measured up to 20 mins; type: organism-based, Macaca fascicularis; conditions: in vivo
Procedure, shortened: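 Oral gavage at 10 mg/kg or vehicle (40/60 w/w TPGS/PEG400, 2 ml/kg) to monkeys, anesthetized 1.5 h later. Bleeding time taken by renal cortex incision: time until bleeding stopped with no re-bleeding for 30 s, monitored up to 20 min, done in triplicate.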

COc1cc(OCc2cccc(OCc3ccccc3)c2)c2cc(-c3cn4nc(OC)sc4n3)oc2c1
remaining at 10 min [1]: 85%
remaining at 10 min [2]: 76%
clearance [3]: 10 mL/min/kg
half-life [4]: 6.9 h
bioavailability [5]: 11%
K [6]: 66700 M⁻¹ s⁻¹
K [7]: 0.013 min⁻¹
half-life [8]: 2 h
half-life [9]: 1.67 h
half-life [10]: 0.8 h
IC50 [11]: > 40 µM
EC50 [12]: > 50 µM
inhibition at 10 µM (hERG (KCNH2)): ≤ 10%
fraction unbound [13]: 0.004
fraction unbound [14]: 0.002
fraction unbound [15]: 0.005
fraction unbound [16]: ≤ 0.002
fraction unbound [17]: < 0.002
IC50 [18]: > 30 µM
clearance [19]: 1.6 mL/min/kg
half-life [20]: 7 h
bioavailability [21]: 26%
clearance [22]: 5.2 mL/min/kg
half-life [23]: 6.2 h
bioavailability [24]: 11%
Activity (Cynomolgus monkey [25]): Dose-dependent effect
Activity (Cynomolgus monkey [26]): 9%
Activity (Cynomolgus monkey [27]): 38%
Activity (Cynomolgus monkey [28]): 38%
Activity [29]: Non-Toxic

From ChEMBL document CHEMBL4406800, “Discovery of Potent Protease-Activated Receptor 4 Antagonists with in Vivo Antithrombotic Efficacy” (J Med Chem, 2019)
